pPAFAH inh – pPAFAH (human) enzyme inhibition; Q13093; recombinant pPAFAH, FP-rhodamine probe fluorescence polarization; inhibition, % at 3.39 µM; 330,000 compounds, 1.5% hits; AID 463082;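 active means inhibition above the mean inhibition across the screen plus 3 SD, cut at about 25% in these data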;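 further: inhibitors block binding of the rhodamine activity-based probe so polarization drops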
Target sequence (Q13093 whole entry, looked up): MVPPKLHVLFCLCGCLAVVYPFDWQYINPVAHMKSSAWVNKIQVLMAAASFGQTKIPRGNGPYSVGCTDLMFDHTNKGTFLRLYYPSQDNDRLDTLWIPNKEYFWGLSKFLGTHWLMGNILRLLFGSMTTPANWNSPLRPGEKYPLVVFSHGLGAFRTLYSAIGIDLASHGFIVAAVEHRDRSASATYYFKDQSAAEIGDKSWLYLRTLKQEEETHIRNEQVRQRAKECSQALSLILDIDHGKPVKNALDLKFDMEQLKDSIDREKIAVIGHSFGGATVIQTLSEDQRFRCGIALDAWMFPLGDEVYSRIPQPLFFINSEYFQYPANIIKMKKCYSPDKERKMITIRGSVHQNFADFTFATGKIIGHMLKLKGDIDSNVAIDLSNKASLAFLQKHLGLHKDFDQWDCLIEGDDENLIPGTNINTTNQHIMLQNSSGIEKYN
SIAE primary – human SIAE inhibition, primary screen; Q9HAT2; SIAE FP-Rh probe binding, fluorescence polarization; inhibition, % at 9.66 µM; 370,000 compounds, 0.69% hits;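 active means inhibition above a cutoff: mean of compounds within the control limits plus 3 SD of those, cut at about 17% in these data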
HTRA1 inhibitor – inhibitors of human serine peptidase HTRA1 | 340,000 compounds, 0.5% hits | recombinant HTRA1, FP-rhodamine activity-based probe, fluorescence polarization | inhibition, % at 5.96 µM | Q92743; in the data active means inhibition above about 36%
TCR-CD3 inh – blocks the human TCR-CD3 interaction; TAMRA-labeled TCR probe fluorescence, biochemical; inhibition, % at 9.4 µM; 360,000 compounds, 0.37% hits; AID 651800; in the data active means inhibition above about 19%;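 further: recombinant mutant TCR 2C K166C tagged with TAMRA read by polarization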
mABHD4 FP – inhibits mouse alpha/beta hydrolase domain 4 | inhibition, % at 8.92 µM | 370,000 compounds, 0.54% hits | Q8VD66 | purified mABHD4, FP-Rh probe fluorescence polarization;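 active means inhibition exceeding the mean over every tested compound plus 3 SD, cut at about 30% in these data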
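Test system: mouse ABHD4 enzyme, wild type. Reagent: FP-Rh fluorescent activity-based probe, added after compound pre-incubation. Timing: pre-incubation 45 min, probe exposure 60 min, at 25 °C. Technique: FP readout, ex 525 nm / em 598 nm. Benchmarks: high control S159A mutant with DMSO, low control median of compound wells.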
SIAE confirm – confirmation of human SIAE inhibitors. shares compounds with SIAE primary. SIAE FP-Rh activity-based probe, fluorescence polarization. inhibition, % at 9.66 µM. 2,300 compounds, 13% hits;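 active means mean inhibition of the replicates above the hit cutoff set in the primary screen, cut at about 17% in these data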;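 further: inhibitors lower polarization as more probe stays unbound to SIAE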
Each line names hits and unclear results; the compound was inactive in the other large screens (follow-up assays come after a bar, where shown). Only some compounds are listed: those with a hit (about 2.3% of all), similar ones and a draw of the others.

c1ccc(-c2nn(Cc3ncco3)c3ccccc23)cc1	none (no result: pPAFAH inh, HTRA1 inhibitor, TCR-CD3 inh)
O=C(c1cc(-c2ccc(Cl)cc2)nc2ccccc12)N1CCN(c2ncccn2)CC1	none (no result: pPAFAH inh, HTRA1 inhibitor, TCR-CD3 inh)
CN1c2ccsc2/C(=N/NC(=O)c2c(F)cccc2F)CS1(=O)=O	none
O=C(CSc1nc2ccccc2n1Cc1ccccc1Cl)N/N=C\c1cccc(Oc2ccccc2)c1	none (no result: pPAFAH inh, HTRA1 inhibitor, TCR-CD3 inh)
O=Nc1c(-c2cccc([N+](=O)[O-])c2)nc2ncccn12	SIAE primary 18 (no result: HTRA1 inhibitor) | SIAE confirm inactive
CCN1C(=O)/C(=C2/C(=O)N3c4c(cc(OC(C)=O)cc42)C(C)=CC3(C)C)SC1=S	SIAE primary 17 | SIAE confirm inactive
COc1c(S(=O)(=O)N2CCN(C(=O)c3ccco3)CC2)ccc(Cl)c1Cl	SIAE primary 73.0 | SIAE confirm inactive
O=C1CCC[C@@H]2C=C[C@H](c3ccc(Br)cc3)[C@H]3CCN1[C@@H]32	none (no result: pPAFAH inh, HTRA1 inhibitor)
Nc1cc(N)cc(-c2nc3ccccc3o2)c1	SIAE primary 25.4 | SIAE confirm inactive
COc1ccccc1NC(c1cccnc1)c1ccc2cccnc2c1O (stereo not drawn)	none
N#Cc1ccc(S(=O)(=O)N2CCCCC2c2cc(C(=O)NCc3ccccc3)no2)cc1 (stereo not drawn)	none (no result: pPAFAH inh, HTRA1 inhibitor)
COc1ccc(-n2c(COc3cccc(C)c3)n[nH]c2=S)cc1	SIAE primary 19.1 | SIAE confirm inactive
CC(=O)OCCCN1C(=O)CCC12CCC(C)CC2 (stereo not drawn)	none (no result: pPAFAH inh, HTRA1 inhibitor, TCR-CD3 inh)
O=C(Cc1c[nH]c2ccccc12)Nc1ccc(Nc2cccnc2)c(-c2ccc(F)c(F)c2)c1	SIAE primary 28 (no result: pPAFAH inh, HTRA1 inhibitor) | SIAE confirm inactive
COc1cc([N+](=O)[O-])c2ncsc2c1	none
CCOc1ccc(C2C(C(=O)OC)=CN(C(C)c3ccccc3)C=C2C(=O)OC)cc1 (stereo not drawn)	SIAE primary 18.3 | SIAE confirm inactive
CCCC[C@H]1C2CC(OC(=O)Nc3cccc(C(F)(F)F)c3)C(C2)[C@H]2CCCCN21 (stereo partly drawn)	none (no result: pPAFAH inh, HTRA1 inhibitor, TCR-CD3 inh)
COc1ccc(C(=O)OCC(=O)c2ccc(CNC(C)=O)s2)cc1	SIAE primary 24.0 | SIAE confirm inactive
CCN(CCO)C(=O)c1ccc2nc(Cc3ccc(OC)cc3)oc2c1	SIAE primary 24.0 | SIAE confirm inactive
c1cc(CNc2ccc3c(c2)OCO3)ccn1	SIAE primary 18.5 | SIAE confirm inactive
COC(=O)c1c([N+](=O)[O-])c(OC)c(OC)c(OC)c1[N+](=O)[O-]	SIAE primary 18.6 | SIAE confirm inactive
O=C(CSc1ccccc1)Nc1ccc(N2CCOCC2)c(F)c1	SIAE primary 18 | SIAE confirm inactive
O=C1CC2c3cc(-c4cc5ccccc5o4)ccc3CCN2C(=O)CN1Cc1ccccc1 (stereo not drawn)	none (no result: pPAFAH inh, HTRA1 inhibitor)
COC(=O)C1=NN(C(=O)c2cccc(Cl)c2)C(O)(C(C)(C)C)C1 (stereo not drawn)	SIAE primary 24 | SIAE confirm inactive
C=CCn1c(SCC(=O)N2CCOCC2)nc(O)cc1=O	none
COc1ccc(C(=O)c2[nH]c(N)c(C(=O)NCCc3c[nH]c4ccccc34)c2-c2c(F)cccc2Cl)cc1	none (no result: pPAFAH inh, HTRA1 inhibitor)
Cc1cc(C)c(NS(=O)(=O)c2c(C(=O)N3CCOCC3)c(C)n(C)c2C)c(C)c1	pPAFAH inh 29.2, SIAE primary 18.1 | SIAE confirm inactive
CCOC(=O)[C@@]12CN(C(=O)OC(C)(C)C)CC=C1N(Cc1ccc(OC)cc1)C(=O)[C@H]2CC(=O)NCc1cccc2ccccc12	none (no result: pPAFAH inh, HTRA1 inhibitor, TCR-CD3 inh)
COc1ccccc1C(=O)OCC(=O)c1ccc(CNC(C)=O)s1	none
CC(=O)Nc1cccc(-c2ccnc3c2CC(C(=O)NCc2cccs2)O3)c1 (stereo not drawn)	none (no result: pPAFAH inh, HTRA1 inhibitor)
O=C(O)Cn1c(CCS(=O)(=O)c2ccc(Br)cc2)nc2ccccc21	SIAE primary 28.9 | SIAE confirm inactive
O=S1(=O)c2ccc(Br)cc2OC[C@H](Cc2ccccc2)N1Cc1cn(Cc2ccc(Br)cc2)nn1	none (no result: pPAFAH inh, HTRA1 inhibitor, TCR-CD3 inh)
Cc1cc[n+](CC(=O)c2ccc(NC(=O)c3ccccc3)cc2)c2ccccc12	none
CCNC(=S)N1CCc2cc(OC)c(OC)cc2C1COc1ccccc1OC (stereo not drawn)	SIAE primary 18.2 | SIAE confirm inactive
CN(C)N1C(N)=C(C#N)C(c2ccccc2F)C2=C1CC(C)(C)CC2=O (stereo not drawn)	SIAE primary 24.8 | SIAE confirm inactive
O=C(OC1CC2CC1[C@H]1CCCCN1C2=O)N1CCN(C(=O)c2ccccc2)CC1 (stereo partly drawn)	none (no result: pPAFAH inh, HTRA1 inhibitor)
CCC(=O)OC1(C)C(=O)C=C2C=C(CCCC(=O)OC)OC=C2C1=O (stereo not drawn)	none
O=C(CCNC(=O)c1ccc(Br)cc1)Nc1ncccc1O	SIAE primary 24 | SIAE confirm inactive
Cc1nn(C)c(Cl)c1CN1CCC(CO)(CCOc2ccccc2)CC1	SIAE primary 17.2 | SIAE confirm inactive
COC(=O)[C@]12CCCCC=C1N(Cc1ccc(Cl)cc1Cl)C(=O)[C@H](CC(=O)NCC13CC4CC(CC(C4)C1)C3)C2	none (no result: pPAFAH inh, HTRA1 inhibitor)
Cc1ccc(S(=O)(=O)Oc2ccccc2/C=N/N=C(N)N)cc1	SIAE primary 21 | SIAE confirm inactive
O=C1c2cccc(NCCNCCO)c2C(=O)c2cccc(NCCNCCO)c21	none (no result: pPAFAH inh)
Cc1ccc(C)c(S(=O)(=O)N2CCN(C(=O)c3ccc(-n4cncn4)c([N+](=O)[O-])c3)CC2)c1	none
COc1cc(/C=C(\C#N)C(=O)N2CCc3ccccc32)ccc1O	none
COc1cc(Cn2c3ccc(NC(=O)CC(C)C(F)(F)F)cc3c(=O)n2C)ccc1F (stereo not drawn)	none (no result: pPAFAH inh, HTRA1 inhibitor)
O=C(Cc1cn(Cc2ccccc2)c2ccccc12)Nc1ccc(Nc2cccnc2)cc1	SIAE primary 26 (no result: pPAFAH inh, HTRA1 inhibitor) | SIAE confirm 28
O=C(Cc1c[nH]c2ccccc12)Nc1ccc(Nc2cccnc2)c(-c2ccc(-c3ccccc3)cc2F)c1	SIAE primary 22 (no result: pPAFAH inh, HTRA1 inhibitor) | SIAE confirm inactive
CS(=O)(=O)N(CC(=O)NCCSCc1c(F)cccc1Cl)c1ccc2c(c1)OCO2	SIAE primary 18.3 | SIAE confirm inactive
Nc1[nH]c2cc(Cl)ccc2c1C(=O)NCCc1ccc(Cl)cc1	SIAE primary 18.9 (no result: pPAFAH inh, HTRA1 inhibitor, TCR-CD3 inh) | SIAE confirm 18.7
Cc1ccc(S(=O)(=O)Nc2ccc(Cl)cc2O)cc1	none (no result: pPAFAH inh, HTRA1 inhibitor)
CCC(C)CN1C(=O)CSCC1(C)C(=O)Nc1ccc2c(c1)OCCO2 (stereo not drawn)	none (no result: pPAFAH inh, HTRA1 inhibitor)
O=C(Nc1ccc(F)c(Cl)c1)Nc1csc2ccccc12	SIAE primary 23.3 | SIAE confirm inactive
COc1ccc(Nc2nc(N)c([N+](=O)[O-])c(NCc3ccccc3)n2)cc1	SIAE primary 23.8 | SIAE confirm inactive
CN(C)CCN(C)C1CN(Cc2ccc(F)cc2)S(=O)(=O)C1 (stereo not drawn)	none (no result: pPAFAH inh, HTRA1 inhibitor)
Nc1c(C(=O)N2CCN(c3ccccc3)CC2)nnn1Cc1ccc(Cl)cc1	none (no result: pPAFAH inh, HTRA1 inhibitor, TCR-CD3 inh)
O=C(NN=Cc1c(O)ccc2ccccc12)c1ccncc1	none (no result: pPAFAH inh)
CCN(CCn1cccn1)C(=O)c1cc(COc2c(F)cccc2F)on1	SIAE primary 45.8 | SIAE confirm inactive
COc1ccc(CC(C(=O)Nc2ccc(OC)cc2)c2nn[nH]n2)cc1 (stereo not drawn)	SIAE primary 26 | SIAE confirm inactive
